What was measured:
[1] = Half life at pH 7.4; format: ADME; conditions: buffer
[2] = target: Potassium-transporting ATPase (Oryctolagus cuniculus); assay: In vitro evaluation for the inhibition of H+/K+ ATPase at pH < 3 in the gastric glands of isolated rabbit stomach.
[3] = target: Sodium/potassium-transporting ATPase; assay: In vitro evaluation for its ability to inhibit the Na+/K+ ATPase at pH 7.4.; format: protein-complex assay, Canis lupus familiaris
How it was run: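 Dog kidney (Na+,K+)-ATPase (20 μg) incubated in 50 mmol/L HEPES pH 7.4 containing (mmol/L) 140 NaCl, 10 KCl, 3 ATP-Mg and 0.5 EDTA, with inhibitor at 0–300 μmol/L.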

[4] = t1/2 (pH 3); format: ADME
[5] = t1/2 (pH 5); format: ADME
[6] = pKa value (imidazole); format: physicochemical
How it was run: (§1)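 Measured spectrophotometrically at ambient temperature (25 °C).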

[7] = pKa value (pyridine); format: physicochemical; how it was run: as §1
[8] = Half life at pH 7.4; Insoluble to measure; format: ADME; conditions: buffer
[9] = Half life at pH 5; Insoluble to measure; format: ADME; conditions: buffer
[10] = Half life at pH 3; Insoluble to measure; format: ADME; conditions: buffer

Compound | half-life [1] [days] | IC50 [2] [nM] | -Log IC50 [3] | half-life [4] [min] | half-life [5] [min] | pKa [6] | pKa [7] | T1/2 [8] | T1/2 [9] | T1/2 [10]
COc1cnc(C[S+]([O-])c2nc3cc(OC(F)(F)C(F)F)ccc3[nH]2)c(C)c1OC (stereo unspecified) | 1.79 | 7940 | 4.2 | 20 | 408 | – | – | – | – | –
COc1cc(C[S+]([O-])c2nc3cc(OC(F)(F)C(F)F)ccc3[nH]2)ncc1C (stereo unspecified) | 0.75 | 1260 | 5.5 | 6 | 12 | 8 | 4.95 | – | – | –
COc1ccnc(C[S+]([O-])c2nc3cc(F)c(OC(F)F)cc3[nH]2)c1C (stereo unspecified) | 0.167 | 3160 | 4.7 | 8 | 30 | – | – | – | – | –
COc1cnc(C[S+]([O-])c2nc3cc(OC(F)F)ccc3[nH]2)c(C)c1OC (stereo unspecified) | 2.5 | 2510 | 4.6 | 12 | 222 | 8.35 | 3.73 | – | – | –
COc1ccnc(C[S+]([O-])c2nc3cc(OC(F)F)ccc3[nH]2)c1C (stereo unspecified) | 0.125 | 631 | 5.2 | 5 | 10.2 | – | – | – | – | –
COc1ccnc(C[S+]([O-])c2nc3cc(OC(F)(F)C(F)F)ccc3[nH]2)c1OC (stereo unspecified) | 6.67 | 5010 | 3.8 | 18 | 216 | 8.08 | 3.86 | – | – | –
COc1cnc(C[S+]([O-])c2nc3cc4c(cc3[nH]2)OC(F)(F)O4)c(C)c1OC (stereo unspecified) | – | 15800 | < 3 | – | – | – | – | Insoluble to measure | Insoluble to measure | Insoluble to measure
COc1cnc(C[S+]([O-])c2nc3cc4c(cc3[nH]2)OC(F)(F)O4)cc1OC (stereo unspecified) | – | 63100 | < 3 | – | – | – | – | Insoluble to measure | Insoluble to measure | Insoluble to measure
COc1cnc(C[S+]([O-])c2nc3cc(OC(F)F)ccc3[nH]2)cc1OC (stereo unspecified) | > 8.33 | 31600 | < 3.5 | 17 | 126 | 8.03 | 3.75 | – | – | –
COc1ccnc(C[S+]([O-])c2nc3cc(F)c(OC(F)F)cc3[nH]2)c1OC (stereo unspecified) | 6.25 | 7940 | 3.4 | 26 | 498 | 7.76 | 3.76 | – | – | –
COc1ccnc(C[S+]([O-])c2nc3cc(OCC(F)(F)F)ccc3[nH]2)c1C (stereo unspecified) | 0.208 | 794 | 5.4 | 5 | 9 | 8.51 | 4.97 | – | – | –
COc1ccnc(C[S+]([O-])c2nc3cc4c(cc3[nH]2)OC(F)(F)O4)c1 (stereo unspecified) | – | 2510 | < 3.5 | 20 | 84 | 7.92 | 4.29 | Insoluble to measure | – | –
Cc1c(OCC(F)(F)F)ccnc1C[S+]([O-])c1nc2ccccc2[nH]1 (stereo unspecified) [LANSOPRAZOLE] | 1.67 | – | 4.4 | 4 | 66 | 8.78 | 4.01 | – | – | –
COc1ccnc(C[S+]([O-])c2nc3cc(OC(F)F)ccc3[nH]2)c1OC (stereo unspecified) [PANTOPRAZOLE] | 5.42 | – | 3.7 | 9 | 180 | 8.19 | 3.92 | – | – | –

Now from value to compound:

half-life [1] [days] | IC50 [2] [nM] | -Log IC50 [3] | half-life [4] [min] | half-life [5] [min] | pKa [6] | pKa [7] | T1/2 [8] | T1/2 [9] | T1/2 [10] | Compound
2.12 | 1580 | 4.3 | 10 | 48 | – | – | – | – | – | COc1ccnc(C[S+]([O-])c2nc3cc(OC(F)F)ccc3[nH]2)c1 (stereo unspecified)
5.83 | 20000 | < 3 | 19 | 174 | – | – | – | – | – | COc1cnc(C[S+]([O-])c2nc3cc(OC(F)(F)C(F)F)ccc3[nH]2)cc1OC (stereo unspecified)
> 8.33 | 1000 | 3.5 | 11 | 456 | 8.52 | 3.9 | – | – | – | COc1ccnc(C[S+]([O-])c2nc3cc(OCC(F)(F)F)ccc3[nH]2)c1OC (stereo unspecified)
2.62 | 1260 | 4.4 | 10 | 48 | 7.91 | 4.25 | – | – | – | COc1ccnc(C[S+]([O-])c2nc3cc(OC(F)(F)C(F)F)ccc3[nH]2)c1 (stereo unspecified)
0.458 | 1580 | 5 | 6 | 12 | 8.31 | 4.96 | – | – | – | COc1cc2[nH]c([S+]([O-])Cc3nccc(OC)c3C)nc2cc1OC(F)F (stereo unspecified)
– | 1000 | 4.6 | 10 | 30 | 7.93 | 4.73 | Insoluble to measure | – | – | COc1ccnc(C[S+]([O-])c2nc3cc4c(cc3[nH]2)OC(F)(F)O4)c1C (stereo unspecified)
– | 398 | 5.5 | 5 | 18 | – | – | Insoluble to measure | – | – | COc1ccnc(C[S+]([O-])c2nc3cc(OC(F)(F)C(F)F)ccc3[nH]2)c1C (stereo unspecified)
33.3 | 3980 | 3.6 | 15 | 126 | – | – | – | – | – | COc1cc2[nH]c([S+]([O-])Cc3nccc(OC)c3OC)nc2cc1OC(F)F (stereo unspecified)
> 8.33 | 2510 | 3.6 | 38 | 360 | 7.97 | 3.84 | – | – | – | COc1ccnc(C[S+]([O-])c2nc3cc4c(cc3[nH]2)OC(F)(F)O4)c1OC (stereo unspecified)
0.625 | 501 | 4.4 | 12 | 114 | 8.23 | 4.16 | – | – | – | COc1c(C)cnc(C[S+]([O-])c2nc3cc(OC(F)F)ccc3[nH]2)c1C (stereo unspecified)
5.42 | 2510 | 4.3 | 10 | 198 | 8.61 | 3.72 | – | – | – | COc1cnc(C[S+]([O-])c2nc3cc(OCC(F)(F)F)ccc3[nH]2)c(C)c1OC (stereo unspecified)
3.33 | – | 4.5 | 4 | 60 | 8.98 | 4.13 | – | – | – | COc1ccc2[nH]c([S+]([O-])Cc3ncc(C)c(OC)c3C)nc2c1 (stereo unspecified) [OMEPRAZOLE]
